XiGFP reactiv = reactivates the inactive X chromosome in mouse fibroblasts; activation, % at 7.58 µM; XiGFP mouse fibroblasts, % GFP-positive cells imaging, 3 d; cells co-treated with 5-aza-dC sensitizer; scaled so ellipticine positive control = 100%; actives 0.055% (n = 360,000); AID 743238;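 active = mean normalized replicate activation at least 10% and every replicate at or above 10%; inconclusive = only one of the two criteria met; inactive = mean below 10% and not all replicates reach 10%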;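 note: 0% = median of on-plate neutral control wells and 100% = ellipticine 6 µM median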
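Material: XiGFP fibroblasts, SV40-immortalized; Buffer or medium: DMEM containing 5-aza-dC; Compound dosing: single point; Times: 3 days compound exposure.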
TROY NFkB inh = blocks TROY-dependent signaling in reporter cells; Q293 LMP1-TROYcd NF-kB luciferase reporter, 4 h; inhibition, % at 10 µM; actives 0.98% (n = 360,000); AID 1347056;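 active = compounds whose plate-normalised and pattern-corrected inhibition of the luciferase reporter signal at the single screening dose is 50% or more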
LGR2 inh = Drosophila LGR2 receptor signaling inhibition. HEK293 LGR2, CRE-luciferase, bursicon-stimulated, 4 h. inhibition, % at 9.99 µM. actives 0.35% (n = 380,000). AID 720647;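 active = drop in luminescence signal, shown as inhibition above about 50% in the replicate tests, limit read from the data, passing the limit was not always enough; inconclusive = probably only some replicates passing the limit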;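 note: agonist challenge used bursicon conditioned medium at about half maximal strength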
TWEAK Fn14 block = blocks TWEAK-Fn14 interaction in a reporter cell assay | actives 2% (n = 360,000) | AID 1159606 | inhibition, % at 10 µM | TWEAK-stimulated Fn14 reporter cells, luciferase luminescence, 8 h; in the data active = inhibition above about 50%
EWS-Fli block = EWS/Fli transcriptional activity inhibition; A673 NR0B1-luciferase reporter, viability-normalised; inhibition, % at 12.6 µM; actives 0.67% (n = 350,000); AID 651661;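 active = mean inhibition of at least 50% after viability correction, with every replicate also passing that limit; inconclusive = mean reaches 50% but only one of two replicates passes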;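 note: firefly luciferase signal divided by Alamar Blue viability fluorescence both relative to DMSO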
FN deposition inh = fibronectin deposition inhibition | AH1F fibroblasts, Alexa488-fibronectin deposition fluorescence, overnight | inhibition, % at 12.6 µM | actives 0.086% (n = 350,000) | AID 743247;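 active = mean inhibition across replicates of 30% or more, regardless of how many single replicates reach that level; inconclusive = mean under 30% yet at least half of replicates reach 30%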;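 note: positive control wells lacked labelled fibronectin entirely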
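Assay system: AH1F fibroblasts / Quantity: 10000 cells per well / Medium: DMEM plus 2% serum, read in PBS / Reagent: labelled fibronectin 24 nM / Dosing: single dose, pinned / Times: 1 h cell attachment, overnight exposure to compound and label / Signal: fluorescence, ex 485 nm, em 525 nm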
Numbers without * were called inactive; ? = inconclusive; · = not tested or not shown. Rows were chosen to be rich in hits. Some 2.3% of all compounds tested hit in one or more screens of this group.

SMILES | XiGFP reactiv | TROY NFkB inh | LGR2 inh | TWEAK Fn14 block | EWS-Fli block | FN deposition inh
C[C@H](CO)N1C[C@H](C)[C@@H](CN(C)Cc2ccc(C(=O)Nc3ccccc3N)cc2)Oc2ccc(NC(=O)Nc3ccc(F)cc3)cc2C1=O | 0 | · | 4 | · | 6 | -2
O=C(Nc1ccccc1)N1CCCCN2[C@@H](CO)[C@H](c3ccc(C#Cc4cccnc4)cc3)[C@@H]2C1 | 0 | · | 5 | · | 7 | ·
Cc1cc(NC(=O)c2ccc3c(c2)OCCO3)ccc1NC(=O)c1cc2ccccc2o1 | 1 | 41 | ? | 12 | -52 | -7
CNS(=O)(=O)c1cccc(C(=O)OCc2cc(=O)oc3c(C)c(O)ccc23)c1 | 0 | 51* | 10 | 34 | 4 | 3
COc1cc(C2c3cc4c(cc3OC(NCCc3ccccc3)C2C)OCO4)cc(OC)c1OC (stereo unspecified) | 1 | 15 | -20 | 5 | 54* | 2
COc1ccc(-c2nn(-c3ccccc3)cc2/C=N/NC(=O)c2cccc(S(=O)(=O)Nc3ccccc3Cl)c2)cc1 | 0 | 16 | 0 | 56* | -14 | -9
CO[C@H]1CN(C)C(=O)c2cc(NC(=O)C3CC3)ccc2OC[C@@H](C)N(Cc2ccccc2)C[C@H]1C | 0 | · | -4 | · | 0 | -11
O=C(Nc1cc(F)ccc1F)N[C@@H]1CC[C@@H](CCn2cc(C3CC3)nn2)O[C@H]1CO | -1 | · | 10 | · | 0 | -3
CC(C)NC(=O)N1[C@H](CO)[C@H]2c3ccccc3N(C(=O)Nc3ccc(F)cc3)C[C@H]21 | 0 | · | -13 | · | -5 | ·
COc1ccc(-c2ccc(C(=O)Nc3cccc(NS(C)(=O)=O)c3)c3occc23)c(C)c1 | 0 | 43 | 3 | 59* | -17 | -5
O=C(Nc1ccc(Br)cc1)c1ccc(F)c(S(=O)(=O)NCc2cccs2)c1 | 0 | 41 | 20 | 58* | · | -8
Nc1nc(Nc2ccccc2)sc1C(=O)c1ccccc1 | 0 | 20 | 71* | 62* | -125 | 18
CO[C@@H]1CN(C)C(=O)c2cc(NC(=O)Nc3c(C)noc3C)ccc2OC[C@@H](C)N(CC2CC2)C[C@@H]1C | 0 | · | 5 | · | -10 | -3
c1ccn2cc(-c3ccc4c(c3)OCCO4)nc2c1 | 4 | 21 | 91* | 78* | 54* | -7
COc1cc(OC)cc(C(=O)Nc2cc(-c3cn4cccnc4n3)ccc2C)c1 | 0 | -5 | 1 | -6 | -48 | -6
NNc1nc(-c2ccccc2)c2cc(Cl)ccc2n1 | 0 | -20 | -15 | 3 | 10 | -3
C[C@@H]1CN([C@@H](C)CO)S(=O)(=O)c2ccc(-c3ccccc3)cc2O[C@H]1CN(C)Cc1cccnc1 | -1 | · | 0 | · | 67* | -6
CO[C@@H]1CN(C)C(=O)c2ccc(NC(C)=O)cc2OC[C@@H](C)N(C(=O)c2ccc(F)cc2)C[C@@H]1C | 0 | · | 3 | · | 1 | -4
CCS(=O)(=O)c1ccc(N=Nc2ccc(O)c3ncccc23)c(OC)c1 | 0 | 39 | 47 | 65* | 11 | 8
C[C@H](CO)N1C[C@H](C)[C@@H](CN(C)S(=O)(=O)c2cccs2)OCCCC[C@H](C)Oc2ccc(NC(=O)C3CCCCC3)cc2C1=O | -1 | · | 14 | · | 7 | ·
Cc1ccc(O)c(C(=O)C=Cc2ccccc2)c1 | 0 | -24 | -27 | 54* | -18 | 2
CCCNC(=O)C1(C)CCCN(Cc2ccc(-c3ccccc3)o2)C1 (stereo unspecified) | 0 | 2 | 24 | 70* | 4 | -16
COc1ccc(S(=O)(=O)Nc2ccc3c(c2)C(=O)N([C@@H](C)CO)C[C@@H](C)[C@H](CN(C)Cc2ccc4c(c2)OCO4)OCCCC[C@H](C)O3)cc1 | 0 | · | -11 | · | 11 | -3
CC(C)C#Cc1ccc2c(c1)O[C@@H](CN(C)C(=O)Cc1ccccn1)[C@H](C)CN([C@@H](C)CO)S2(=O)=O | 0 | · | -1 | · | 10 | 9
O=C(Nc1nc2ccc(F)cc2s1)C1CCN(S(=O)(=O)c2cc([N+](=O)[O-])ccc2Cl)CC1 | 0 | 34 | 4 | 84* | -4 | -3
SMILES | XiGFP reactiv | TROY NFkB inh | LGR2 inh | TWEAK Fn14 block | EWS-Fli block | FN deposition inh
COc1ccc2c3c([nH]c2c1)[C@H](CO)NCC31CN(C(=O)c2ccccc2)C1 | 0 | · | · | · | · | ·
CCCN(CCC)S(=O)(=O)c1ccc(NC(=O)Cc2cccs2)cc1 | · | -7 | · | 1 | · | 7
Cc1ccc(/C(N)=N/OC(=O)CN(C)S(=O)(=O)c2ccc(C)cc2)cc1 | 0 | 27 | 13 | 4 | -5 | -6
Cc1ccc(N=c2c([N+](=O)[O-])nn(-c3ccc4c(c3)OCCO4)n2O)cc1F | 0 | 91* | 35 | 100* | 39 | -3
Cc1ccc2nc(NC(=O)c3ccccc3F)sc2c1 | 0 | 8 | 40 | 69* | 43 | 1
Cc1ccc(Nc2nc(CSc3nnc(-c4ccc(F)cc4)n3C)cs2)cc1 | 0 | 59* | -48 | 64* | -12 | ·
C#CC1(O)CCC2C3CCC4=Cc5oncc5CC4(C)C3CCC21C (stereo unspecified) | 0 | 31 | 13 | -33 | 14 | -4
Cc1cc(=O)oc2c3c(cc(OCC(=O)N[C@@H](C)C(=O)O)c12)OC(C)(C)CC3 | 0 | -16 | 0 | 76* | -12 | 4
O=C1C2C=C(Br)[C@H](C[C@@H]2OCCCCCCO)[C@@]12CO2 | · | · | · | · | -5 | ·
CCOc1cccc(/C=C(/C#N)c2nc3ccccc3[nH]2)c1OCC(=O)O | 0 | 58* | -13 | 61* | 0 | 0
O=C(/C=C/c1c(F)cccc1Cl)Nc1nc2ccccc2[nH]1 | 1 | -61 | · | -61 | -51 | -12
CC(=O)c1c(C)[nH]c(C(=O)COC(=O)CCCOc2ccccc2)c1C | 0 | -13 | 3 | 11 | -5 | ·
Cn1cccc1C(=O)NC(=O)COC(=O)c1ccc(S(C)(=O)=O)cc1 | 0 | 2 | -3 | 4 | 1 | -4
COc1ccc(S(=O)(=O)N(C)C[C@H]2Oc3c(NS(=O)(=O)c4c(C)noc4C)cccc3C(=O)N([C@H](C)CO)C[C@H]2C)cc1 | 0 | · | 4 | · | -3 | ·
Cc1cc(C(=O)CN2C(=O)c3ccccc3S2(=O)=O)c(C)n1CC1CCCO1 (stereo unspecified) | · | 45 | · | 106* | · | ·
CC(=O)c1ccc(OCc2cc(C(=O)N(C)C(C)c3nccs3)no2)cc1 (stereo unspecified) | 0 | -34 | -26 | -9 | · | 0
C[C@H]1CN([C@@H](C)CO)C(=O)Cc2cc(NS(=O)(=O)c3cn(C)cn3)ccc2O[C@@H]1CN(C)Cc1ccc(C(F)(F)F)cc1 | 0 | · | -11 | · | -17 | ·
C[C@@H]1CN([C@@H](C)CO)C(=O)Cc2cc(NC(=O)Cc3ccccc3)ccc2O[C@H]1CN(C)Cc1ccncc1 | 0 | · | 17 | · | -5 | ·
C[C@@H]1CN([C@H](C)CO)C(=O)c2cc(NC(=O)Cc3ccccc3)ccc2O[C@@H]1CN(C)S(=O)(=O)c1ccccc1 | 0 | · | 9 | · | 9 | ·

Screens: PubChem, several laboratories
